MrgX1 antagonist: antagonists of human MrgX1 receptor. MRGX1-HEK293 calcium flux, Fluo-4, BAM8-22 antagonism; hits give low values. B-score at 10 µM. actives 1.3% (n = 310,000). AID 588676;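 active = calcium-response B-score plate-corrected more than 3 library SD below zero, starting fluorescence within 5 deviations, no agonist response on first addition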;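 note: peak minus trough fluorescence over baseline after final BAM8-22 challenge near maximal dose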
Target sequence (Q96LB2 whole entry, looked up): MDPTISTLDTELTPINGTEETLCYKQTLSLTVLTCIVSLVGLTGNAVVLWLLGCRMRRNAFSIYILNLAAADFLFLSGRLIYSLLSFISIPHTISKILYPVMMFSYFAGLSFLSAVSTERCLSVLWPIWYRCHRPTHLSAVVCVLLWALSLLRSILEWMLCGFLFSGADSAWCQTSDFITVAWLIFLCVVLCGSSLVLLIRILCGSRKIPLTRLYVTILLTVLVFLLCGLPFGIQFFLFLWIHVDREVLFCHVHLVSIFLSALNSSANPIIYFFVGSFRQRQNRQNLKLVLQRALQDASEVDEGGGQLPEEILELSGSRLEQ
RGS4 pot: RGS4 potentiation or activation; HEK293 M3R/inducible RGS4, carbachol calcium flux Fluo4; hits give low values; B-score at 10 µM; actives 0.92% (n = 310,000); AID 463111;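 active = B-score of the integrated calcium signal more than 4 SD below the library mean, with starting fluorescence not abnormally high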;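 note: negative B-score means reduced calcium response which marks RGS4 activation or potentiation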
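Reagent: ECmax carbachol challenge; Test system: M3R-expressing HEK293 line, RGS4 induced by doxycycline; Schedule: overnight RGS4 induction, 30 min dye load 37 °C, 20 min compound RT; Detection: calcium dye Fluo4 fluorescence; Read-out: Agonist-evoked peak-minus-minimum fluorescence over baseline, integrated ratio, B score.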
MrgX1 allo act: allosterically activates human MrgX1 receptor signaling; Q96LB2; MrgX1-HEK293, Fluo-4 calcium flux, FDSS; hits give high values; B-score at 10 µM; actives 0.63% (n = 310,000); AID 588675;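 active = plate-corrected calcium response at least 3 library SD above typical, normal starting fluorescence, not activating the receptor alone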;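 note: compound read alongside a low EC10 to EC30 dose of BAM8-22 agonist; peak minus trough fluorescence over baseline measured at the second addition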
MrgX1 agonist: agonists of human MrgX1 receptor | Q96LB2 | MrgX1-HEK293 cells, Fluo-4 calcium fluorescence, agonist mode; hits give high values | B-score at 10 µM | actives 0.44% (n = 310,000) | AID 588627;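 active = calcium response B-score plate-corrected fluorescence ratio at least 3 library SD, with starting fluorescence B-score inside 5 SD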
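Material: MrgX1-expressing HEK293 cells; input: 15,000 cells per well; doses: test compound given as first of three sequential additions; schedule: overnight plating before 1 h dye loading; technique: Fluo-4 NW calcium-flux fluorescence, kinetic read; evaluation: baseline-normalised fluorescence change ratio, B-scored; control set: plate-wise positive and negative controls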
RGS4 block: human RGS4 inhibition. HEK293 M3R/RGS4 inducible, Fluo-4 calcium flux; hits give high values; triggered by carbachol at its EC20. B-score at 10 µM. actives 0.45% (n = 310,000). AID 463165;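 active = B-score, a plate-corrected calcium signal, over three deviations above library mean, with baseline fluorescence within five deviations of library mean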;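 note: RGS4 expression induced by doxycycline in cells with stable M3 receptor; B-score is computed from the integrated fluorescence ratio over baseline after carbachol; higher B-score means a larger calcium signal and so more RGS4 inhibition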
Target sequence (P49798 whole entry, looked up): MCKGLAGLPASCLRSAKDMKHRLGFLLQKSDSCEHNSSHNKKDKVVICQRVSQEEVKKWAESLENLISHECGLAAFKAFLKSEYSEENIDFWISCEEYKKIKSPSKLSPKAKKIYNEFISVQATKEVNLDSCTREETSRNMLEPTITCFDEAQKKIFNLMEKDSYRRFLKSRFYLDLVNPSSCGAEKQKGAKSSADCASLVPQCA
MrgX1 allo conf: confirmation of human MrgX1 receptor positive allosteric modulators | shares compounds with MrgX1 allo act | MrgX1-HEK293, Fluo-4 calcium fluorescence, FDSS | activation (ratio percentage), % at 10 µM | actives 13% (n = 1,200) | AID 602413;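 active = ratio at least 3 SD above the weak peptide control, stable starting fluorescence, no direct agonism earlier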;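 note: compound followed by low BAM8-22 agonist challenge near EC20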
HEK293 Ca flux: activity in parental HEK293 cells lacking MrgX1 | shares compounds with MrgX1 antagonist | Fluo-4 calcium fluorescence, FDSS | fluorescence ratio F(max-min)/F0 at 10 µM | actives 2% (n = 4,000);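 active = duplicate-averaged calcium fluorescence ratio at least three times the standard deviation of buffer wells, a nonspecific response in parental cells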
HEK293 Ca counter: counter-screen for MrgX1 allosteric activators: effect in parental HEK293 cells | parental HEK293 calcium flux, Fluo-4 fluorescence ratio; hits give high values | AID 624114 | shares compounds with MrgX1 antagonist | fluorescence ratio F(max-min)/F0 at 10 µM | actives 0.4% (n = 4,000);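 active = calcium fluorescence ratio, averaged over duplicates, at least 3 SD of the buffer-well ratio, meaning a nonspecific response in receptor-free cells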;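 note: untransfected parental HEK293 lacking MrgX1 used as counterscreen for MrgX1 allosteric activators; fluorescence change taken during the second addition on a kinetic imager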
HEK293 Ca cntr2: MrgX1 activator counter-screen hit in parental HEK293 cells; shares compounds with MrgX1 antagonist; Fluo-4 calcium fluorescence (FDSS); hits give high values; fluorescence ratio F(max-min)/F0 at 10 µM; actives 8.7% (n = 4,000); AID 624115;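 active = calcium fluorescence ratio at least three times the spread of buffer wells, meaning a non-specific response in parental cells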
* marks the source's active call; other numbers are inactive results; i = inactive; / = no result shown; ! = not confirmed by another sample. The list is not random: actives were taken first. Their share in the collection is about 3.5%.

SMILES	MrgX1 antagonist	RGS4 pot	MrgX1 allo act	MrgX1 agonist	RGS4 block	MrgX1 allo conf	HEK293 Ca flux	HEK293 Ca counter	HEK293 Ca cntr2
CC(=O)c1ccc(OCC(=O)NC2CCS(=O)(=O)C2)cc1 (stereo not drawn)	i	i	i	i	i	/	/	/	/
CCCCC1CC(CSC(=N)N)OC1=O (stereo not drawn)	i	i	i	i	i	/	/	/	/
COc1ccc(CCNC(=O)CCc2ccccc2)cc1OC	i	i	7.5*	i	i	i	i	i	i
CCCCc1ccc(-n2c(Cc3cccs3)n[nH]c2=S)cc1	i	i	i	i	i	/	/	/	/
COC(=O)c1cccc(C23CC4(C2)[C@H](CN(Cc2cccnc2)[C@@H]4c2ccccc2)C3c2ccccc2)c1 (stereo partly drawn)	i	i	i	i	i	/	/	/	/
c1coc(-c2nc3nc4ccccc4nc3n2CC2CCCO2)c1 (stereo not drawn)	i	i	i	i	i	/	/	/	/
O=C(Nc1cccc(-c2cn3ccccc3n2)c1)c1ccccc1	i	i	6.8*	i	i	8.4%*	i	i	i
Cc1ccc2nc(-c3cccc(Br)c3)cc(C(=O)NC3=NCCS3)c2c1	i	i	31*	i	i	i	i	i	i
CC1CCN(C(=O)c2ccc3c(Cl)c4c(nc3c2)CCCC4)CC1	i	i	i	i	i	/	/	/	/
Cc1ccccc1Nc1nc(N)nc(CSc2nc3ccccc3s2)n1	i	i	8.8*	i	i	i	i	i	i
Cc1ccc(NC(=O)CNc2cccc(C)c2C)c(C)c1	i	i	16*	i	i	9.1%*	i	i	i
CCN(CC)S(=O)(=O)c1cccc(NC(=O)COC(=O)C2CC3C=CC2C3)c1 (stereo not drawn)	i	i	6.5*	i	i	i	i	i	i
O=C(c1ccncc1)c1ccc(N2CCN(C3CC(=O)N(Cc4cccs4)C3=O)CC2)cc1 (stereo not drawn)	i	i	6.9*	i	i	i	i	i	i
Cc1cc(-c2nnc(SCC(=O)Nc3ccc(F)cc3F)n2N)n[nH]1	i	i	i	i	i	/	/	/	/
O=C(CC1C(=O)NCCN1C(=O)Nc1ccccc1)Nc1cc(Cl)ccc1Cl (stereo not drawn)	i	i	i	i	i	/	/	/	/
O=C(c1ccccc1)N1CCN(Cc2ccccc2)CC1	i	i	i	i	i	/	/	/	/
CCOC(=O)c1c(-c2ccc(F)cc2)csc1NC(=O)C1CCCO1 (stereo not drawn)	i	i	11*	i	i	i	i	i	i
CCCCC1=CC2=CC(=O)C(C)(OC(=O)CC)C(=O)C2=CN1CCc1ccccn1 (stereo not drawn)	i	i	i	i	i	/	/	/	/
Cc1nc2c(C#N)cnn2c2c1CCN2CC1CCCO1 (stereo not drawn)	i	i	7.2*	i	i	i	i	i	i
O=C(O)Cn1cnc2c(oc3ccccc32)c1=O	i	i	i	i	i	/	/	/	/
CC(SCc1ccccc1)C(=O)Nc1ccccc1Br (stereo not drawn)	i	i	6.5*	i	i	i	i	i	i
Nc1nc(-c2ccccc2)cs1	i	i	i	i	i	/	/	/	/
COc1cc(C(=O)Nc2ccccc2C(=O)NCc2cccnc2)cc(OC)c1OC	i	i	8.9*	i	i	i	i	i	i
O=C(COC(=O)C1CCN(c2ccc(C(F)(F)F)cn2)CC1)NCCc1ccccc1	i	i	i	i	i	/	/	/	/
CC1CN(C2CCN(C(=O)c3ccccc3Cl)CC2)CC(C)O1 (stereo not drawn)	i	i	i	i	i	/	/	/	/
SMILES	MrgX1 antagonist	RGS4 pot	MrgX1 allo act	MrgX1 agonist	RGS4 block	MrgX1 allo conf	HEK293 Ca flux	HEK293 Ca counter	HEK293 Ca cntr2
CCCCCCCCOC(=O)C[N+](C)(C)C/C=C(/C)Cl	i	i	i	i	i	/	/	/	/
COc1ccc(/C=C/c2cccc[n+]2C)c(O)c1	i	i	i	i	i	/	/	/	/
CCOCC(=O)Nc1ccc(S(=O)(=O)NCC2CCCO2)cc1 (stereo not drawn)	i	i	11*	i	i	i	i	i	i
O=[N+]([O-])c1cc(C(F)(F)F)ccc1NCCCCNS(=O)(=O)c1ccc(Cl)cc1	i	i	i	i	i	/	/	/	/
C=C(C)COc1ccc(-c2[nH]ncc2-c2ccc(Br)cc2)c(O)c1	i	i	19*	i	i	10%*	i	i	i
CCOc1ccc(NC(=O)c2ccc(NC(=O)Cc3n[nH]c(=O)c4ccccc34)cc2)cc1	i	i	i	i	i	/	/	/	/
COc1cccc(C(=O)NC23CC4CC(CC(C4)C2)C3)c1	i	i	i	i	i	/	/	/	/
Cc1ccc(S(=O)(=O)Cn2nnnc2C(C(C)C)N2CCSCC2)cc1 (stereo not drawn)	i	i	i	i	i	/	/	/	/
Cc1ccc2c(C)c(C(=O)N(Cc3ccc(N(C)C)cc3)C3CCS(=O)(=O)C3)oc2c1 (stereo not drawn)	i	i	i	i	i	/	/	/	/
CC(C)c1ccc2c(c1)[C@H]1OCC[C@H]1[C@@H](c1cccs1)N2	i	i	8.3*	i	i	3.3%*	i	i	i
Cc1ccc2[nH]c(=O)c(CN(CC3CCCO3)C(=O)c3cccs3)cc2c1 (stereo not drawn)	i	i	35*	i	i	i	i	i	i
Oc1ccc(C2CNCCc3c2cc(O)c(O)c3Cl)cc1 (stereo not drawn)	i	i	6.7*!	i	i	i	i	i	i
O=C(Cn1cc2c(n1)CCCC2)Nc1ccccc1Cl	i	i	13*	i	i	i	i	i	86*
Cc1ccc(Nc2nc(-c3cccnc3)cs2)cc1C	i	i	6.5*	i	i	i	i	i	i
CC12COC3(C(=O)Nc4ccc5ccccc5c4)CC1CCC32C (stereo not drawn)	i	i	17*	i	i	i	i	i	i

High-throughput results from PubChem BioAssay.
